Screening results: PubChem, several laboratories
Rows were chosen to be rich in hits. Some 1.7% of all compounds tested hit in one or more screens of this group.
TPT1 inh – Candida albicans TPT1 enzyme inhibitors, primary screen, biochemical, fluorescence polarization | tRNA 2'-phosphotransferase TPT1 (Candida albicans SC5314) | recombinant caTPT1, FP RNA substrate dephosphorylation | inhibition, % at 5 µM | 300,000 tested, 0.81% active | AID 1962, 2009;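 active = inhibition above the mean of all tested compounds plus 3 SD, set per screening campaign, cut at about 24% in these data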;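 note: plate controls were DMSO alone for no effect and ferristatin control at 100 nM for full effect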
HNF4A DNA FP – change in binding of human HNF4A to DNA, primary screen, biochemical, fluorescence polarization, FITC-DNA. Hepatocyte nuclear factor 4-alpha (Homo sapiens), P41235. 1 h. activity change, % at 10 µM. 360,000 tested, 0.3% active. AID 1224865, 2016; in the data active = activity change above about 30%, passing the limit was not always enough
IDE act – human IDE activators in live cells, primary screen, fluorescence polarization, HEK cells, FAbeta-B substrate; Insulin-degrading enzyme (Homo sapiens), P14735; FAbeta-B cleavage; 0% vehicle, 100% cell-free pure enzyme wells; activation, % at 5.96 µM; 340,000 tested, 0.073% active;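 active = activation above the mean of all tested compounds plus 3 SD, set per screening campaign, cut at about 17% in these data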
Target sequence (P14735 whole entry, looked up): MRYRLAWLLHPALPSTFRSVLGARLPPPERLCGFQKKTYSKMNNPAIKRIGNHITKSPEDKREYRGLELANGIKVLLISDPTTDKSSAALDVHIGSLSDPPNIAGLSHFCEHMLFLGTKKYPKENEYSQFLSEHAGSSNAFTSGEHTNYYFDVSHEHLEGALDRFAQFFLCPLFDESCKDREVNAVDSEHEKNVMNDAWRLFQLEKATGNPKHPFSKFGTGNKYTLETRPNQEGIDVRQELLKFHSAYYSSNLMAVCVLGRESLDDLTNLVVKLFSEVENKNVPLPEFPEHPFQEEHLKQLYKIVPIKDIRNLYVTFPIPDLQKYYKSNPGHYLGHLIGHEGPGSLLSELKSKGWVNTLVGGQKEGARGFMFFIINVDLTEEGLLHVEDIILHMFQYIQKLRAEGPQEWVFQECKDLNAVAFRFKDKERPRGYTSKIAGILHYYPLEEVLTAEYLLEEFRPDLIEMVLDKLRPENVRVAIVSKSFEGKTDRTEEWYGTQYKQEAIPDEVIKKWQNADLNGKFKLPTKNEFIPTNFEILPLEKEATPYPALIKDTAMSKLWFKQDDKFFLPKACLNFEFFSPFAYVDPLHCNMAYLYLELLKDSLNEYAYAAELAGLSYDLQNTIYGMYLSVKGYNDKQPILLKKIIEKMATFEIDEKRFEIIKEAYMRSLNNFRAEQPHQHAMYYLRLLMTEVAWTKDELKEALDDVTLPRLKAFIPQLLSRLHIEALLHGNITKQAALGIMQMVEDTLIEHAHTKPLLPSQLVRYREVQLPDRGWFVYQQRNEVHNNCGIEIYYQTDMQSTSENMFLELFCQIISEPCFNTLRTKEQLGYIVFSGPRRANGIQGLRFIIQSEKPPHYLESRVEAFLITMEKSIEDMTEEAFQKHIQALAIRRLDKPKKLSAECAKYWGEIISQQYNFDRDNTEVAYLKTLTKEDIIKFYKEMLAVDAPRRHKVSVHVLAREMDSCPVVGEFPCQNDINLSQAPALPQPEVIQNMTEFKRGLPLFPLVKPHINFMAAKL
IDE cell inh – human IDE inhibitors in live cells, primary screen, fluorescence polarization, HEK cells, FAbetaB substrate | AID 434962, 2010 | FAbetaB cleavage | inhibition, % at 5.59 µM | Insulin-degrading enzyme (Homo sapiens), P14735 | 320,000 tested, 0.41% active;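 active = percent inhibition above the average of all tested compounds plus 3 SD, set per screening campaign, cut at about 16% in these data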;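 note: IDE supplied by intact live HEK cells; FP after avidin binding of uncleaved biotin substrate so inhibition keeps polarization high; 0% = DMSO wells and 100% = 60 µM reference IDE inhibitor Ii1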
TbMetRS inhib – T. brucei MetRS inhibitors, primary screen, biochemical, luminescence; methionyl-tRNA synthetase (Trypanosoma brucei brucei); purified T. brucei MetRS, ATP depletion, Kinase-Glo luminescence; inhibition, % at 11.9 µM; 360,000 tested, 0.4% active; AID 624268, 2012;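 active = inhibition above a per-plate cutoff of the control wells' mean inhibition plus 3 SD, cut at about 5.5% in these data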;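 note: 0% = DMSO wells median and 100% = median of wells with control inhibitor compound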
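Dosing: 11.9 µM compound single dose, 0.9% DMSO; Assay system: purified T. brucei MetRS enzyme; Measured by: Kinase-Glo luciferase luminescence reporting remaining unconsumed ATP; Schedule: 15 min plus 2 h at 25 °C.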
CSN inh – inhibitors of CSN-mediated cullin deneddylation, primary screen, biochemical, fluorescence polarization, uHTS; Purified CSN, SCF-Nedd8-OG deneddylation; inhibition, % at 12.5 µM; 360,000 tested, 0.38% active; AID 651999, 2013;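 active = pattern-corrected inhibition above about 35%, with an unprinted fluorescence ratio check between 0.5 and 1.5, limit read from the data, passing the limit was not always enough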;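 note: 0% = enzyme with substrate and 100% = substrate without enzyme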
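assay system = purified human Csn5 enzyme expressed in HEK293T cells | amount = 0.24 nM enzyme | buffer or medium = Tris/NaCl/DTT buffer, pH 7.5 | reagent = 10 nM SCFSkp2-Nedd8OG | compound = one concentration, 12.5 µM, 0.25% DMSO | times = 90 min reaction at room temperature | signal = FP | read-out basis = % inhibition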
Numbers without * were called inactive; / = not tested or not shown.

SMILES	TPT1 inh	HNF4A DNA FP	IDE act	IDE cell inh	TbMetRS inhib	CSN inh
COc1ccccc1/C=C/C=N/NC(=O)c1cc(-c2ccco2)[nH]n1	4.6	-18.0	/	12.6	0.2	44.9*
CCCCN1C(=O)/C(=C/C=C2\Oc3ccccc3N2CC)SC1=S	/	116.5	-149.5	/	-0.6	5.6
N=c1oc2cc(O)ccc2cc1C(=O)Nc1ccc(Br)cc1	8.1	26.0	-0.4	3.4	-0.5	7.9
Cc1ccccc1Cn1cccc1/C=C1/C(=N)N2C=CSC2=NC1=O	18.9	5.0	2.2	3.8	0.1	41.0*
O=C(O)CSc1nc2ccc(Br)cc2[nH]1	/	4.0	1.3	/	1.0	69.6*
C#CCOCCOCCOCCNc1nc(N2CCN(C(=O)C([C@@H](C)O)n3cc([C@@H](N)CCCCN)nn3)CC2)nc(N2CCN(C(=O)[C@H](CO)n3cc([C@@H](N)C(C)C)nn3)CC2)n1 (stereo not given in full)	/	77.9*	5.4	-4.1	-0.2	24.8
N#Cc1ccc(COc2ccc(CCO)cc2-n2nc3ccccc3n2)cc1	4.6	-0.8	-0.6	5.5	-0.4	100.3*
CCOc1ccc(CCNC(=O)CCC(=O)c2cccs2)cc1OCC	/	2.5	-1.2	1.9	-0.4	-3.4
O=C(CCC(=O)N1CCSc2ccccc21)NCCc1ccccc1	2.0	2.8	6.4	1.0	-0.7	0.0
CCc1nc2ccc(C(=O)NCc3ccc(OC)cc3)cn2c1N(C)CCC(C)C	/	0.1	/	/	-0.3	6.2
COc1ccc2c(c1)CCC1C2=NN(/C(C)=C/C(C)=O)C1c1cccc(F)c1 (stereo not given)	13.9	76.2*	5.0	2.0	-1.1	15.5
CCN=C1S/C(=C\c2ccc(O)c(OCC)c2)C(=O)N1CC	1.3	2.9	-9.0	5.4	-0.1	-3.6
Cc1cc(Br)ccc1NC(=O)CN(C)C(=O)c1ccc(-n2cncn2)c([N+](=O)[O-])c1	/	2.3	-0.2	-1.2	2.9	0.7
COc1cc(C(=O)Nc2nnc(-c3sccc3C)s2)cc(OC)c1OC	0.9	7.3	-1.6	6.3	0.2	58.9*
Fc1ccc(-c2nnc(Cc3ccc(Cl)cc3)o2)cc1	1.9	61.1*	-4.5	-4.1	0.1	-0.9
CCSCCOC(=O)C1=C(C)N(C)C(=O)NC1c1ccc2c(c1)OCO2 (stereo not given)	6.7	-1.8	4.8	0.7	-1.1	0.7
CC(=O)/C(N=Nc1ccc(C(=O)O)cc1[N+](=O)[O-])=C(\C)O	-2.7	-5.8	3.1	-2.2	-0.7	2.0
CCCCN(CCCC)S(=O)(=O)c1ccc(NC(=O)Cc2cccs2)cc1	-3.1	-4.4	7.3	2.2	-0.5	0.0
CC(=O)N1CC[n+]2c(-c3ccc(Cl)cc3Cl)csc21	-5.9	-0.2	-6.4	16.7*	0.6	5.2
N#Cc1ccc(/C=C/C(=O)c2ccco2)cc1	-0.9	1.6	-1.6	-6.3	-0.5	3.1
COc1ccccc1NC(=O)Nc1nc(C(N)Cc2ccc(Cl)cc2)cs1 (stereo not given)	/	0.2	/	/	0.7	0.1
C=CCCC(=O)N1C[C@@H](CO)[C@@H](NC)C[C@H]1c1ccccc1Br	/	0.1	/	/	-1.3	106.5*
Cc1ccc(N(Cc2ccccc2F)S(C)(=O)=O)cc1C	-4.7	1.6	-6.0	-2.2	0.5	1.8
COc1ccccc1/C=C/C1NC(=O)NC(C)=C1C(=O)OC(C)C (stereo not given)	-2.7	-1.2	-9.8	2.2	-0.4	-9.5
CC(=O)Nc1cc(OC(C)=O)c2nonc2c1OC(C)=O	-2.5	-0.5	-1.7	-0.2	28.3*	1.9
SMILES	TPT1 inh	HNF4A DNA FP	IDE act	IDE cell inh	TbMetRS inhib	CSN inh
CCOc1ccc(CCNC(=O)COC(=O)CCC(=O)c2cccs2)cc1OCC	/	-0.8	7.1	/	-0.2	37.6*
CCOC(=O)C1CCN(c2ncnc3c2cnn3C)CC1	3.8	100.9*	4.7	0.5	-0.9	-1.7
C[C@@H](NC(=O)/C(C#N)=C/c1ccc(O)c(O)c1)c1ccccc1	8.5	0.0	3.6	4.7	-1.0	-1.5
O=C(CN1CCN(CN2C(=O)NC3(CCCCCC3)C2=O)CC1)Nc1ccc(F)cc1	/	-3.9	19.3*	-2.4	-0.1	-3.1
CC(=O)Nc1cc2c(cc1C(=O)c1ccccc1)OCCO2	3.3	-1.1	18.3*	-3.5	-0.8	-0.5
COc1cccc(CNc2ccc3c(c2)ncn3C(C)C)c1OC	2.7	3.7	20.0*	-9.8	0.1	5.9
COc1ccc(CN(C)C[C@@H]2OCc3cnnn3CCCC(=O)N([C@H](C)CO)C[C@H]2C)cc1	/	-1.4	/	/	0.4	1.6
O=C(Cc1nc2ccccc2[nH]c1=O)c1ccccc1	/	38.3*	-12.5	/	-0.7	-3.0
O=c1nc(Nc2ccccc2)sc2ccc([N+](=O)[O-])cc12	-6.2	-2.9	5.9	-2.2	-0.9	42.6*
CCc1c(C)nc2cc(-c3ccc(Cl)cc3)[nH]n2c1=O	-4.5	-0.8	-0.8	0.8	0.3	-2.7
CN(C)CCCN(C(=O)CCc1ccccc1)c1nc2ccc(Br)cc2s1	-2.7	0.2	28.6*	-2.3	-0.4	-3.9
Cc1nnc(-c2cccc(Br)c2)c2cn(-c3ccc(Br)cc3)nc12	17.5	63.3*	1.4	3.4	-0.2	90.8
Cc1onc(-c2c(Cl)cccc2Cl)c1NC(=O)N1CCSCC1	-0.6	0.4	11.3	7.4	-0.9	0.8
COc1ccccc1OCC(=O)/C=C1/N(C)c2ccccc2C1(C)C	9.6	0.9	-0.7	-1.1	-0.6	1.9
COc1cccc(OC)c1OCCCN1CCC(Cc2ccccc2)CC1	1.4	-3.4	0.3	-0.1	0.7	1.0
Cc1ccc(S(=O)(=O)N2CCN(c3ccccc3)CC2)cc1C(=O)NC1CCCCC1	-1.1	-2.0	7.2	-3.5	-0.3	0.7
Nc1cc(S(=O)(=O)O)cc2ccc(S(=O)(=O)O)cc12	/	-6.8	5.1	/	0.1	-1.3
CN(CCO)c1ccc(C=NNc2ccc([N+](=O)[O-])cc2S(=O)(=O)Nc2ccccc2C(=O)O)cc1	/	47.2*	/	-0.2	0.3	23.5
CC1=CC2=NC(=O)/C(=C\c3cccn3CCOc3ccccc3C)C(=N)N2O1	-0.7	2.0	-2.3	1.7	-0.2	-2.1
